Common to all, as to assay type: functional
For assay [1], the system named is Rattus norvegicus. Briefly: Compound was evaluated for oral antihypertensive activity in spontaneously hypertensive rats at a dose of 0.1 mg/kg (po). The procedure, abridged: (§1)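 Conscious spontaneously hypertensive rats (Okamoto-derived, 14-24 weeks old; systolic pressure >180 mmHg counted as hypertensive) dosed by oral needle into the esophagus as a solution or suspension in 1% w/v methylcellulose. Systolic pressure was taken by tail-cuff, each reading the mean of at least five recordings, before dosing and at intervals up to 6 h. The maximum fall was recorded.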

Assay [2] has as its system Rattus norvegicus. Briefly: Oral antihypertensive activity in spontaneously hypertensive rats at a dose of 0.3 mg/kg (po). The gist of the method:
as §1

For assay [3], the system named is Rattus norvegicus. As to the kind of experiment: Compound was evaluated for oral antihypertensive activity in spontaneously hypertensive rats at a dose of 1.0 mg/kg (po). The procedure, abridged:
as §1

The test system of assay [4] is Rattus norvegicus. As to the kind of experiment: Oral antihypertensive activity in spontaneously hypertensive rats at a dose of 10 mg/kg (po). The procedure, abridged: as §1
In assay [5] the test system is Rattus norvegicus. As to the kind of experiment: Oral antihypertensive activity in spontaneously hypertensive rats at a dose of 3 mg/kg (po). The gist of the method: as §1
Assay [6] deals with Rattus norvegicus. Briefly: Oral antihypertensive activity in spontaneously hypertensive rats at a dose of 1 mg/kg (po). The gist of the method:
as §1

For assay [7], the system named is Rattus norvegicus. As to the kind of experiment: Compound was evaluated for oral antihypertensive activity in spontaneously hypertensive rats at a dose of 1 mg/Kg (po). The gist of the method:
as §1

For assay [8], the system named is Rattus norvegicus. Briefly: Compound was evaluated for oral antihypertensive activity in spontaneously hypertensive rats at a dose of 10 mg/Kg (po). The procedure, abridged:
as §1

Assay [9] concerns Rattus norvegicus. As to the kind of experiment: Compound was evaluated for oral antihypertensive activity in spontaneously hypertensive rats at a dose of 3 mg/Kg (po). The gist of the method: as §1

Molecules are shown by their SMILES.

Turning to `CC(C)(C)NC(=O)N[C@@H]1C(O)c2cc(C#N)ccc2OC1(C)C` (some centres not stated), the “Max fall in blood pressure” value in the assay with Rattus norvegicus [1] is reported as -19%; with Rattus norvegicus [2], -40%; in the assay on Rattus norvegicus [3] it was -63%.

For `CC1(C)Oc2ccc(C#N)cc2C(O)[C@H]1N1CCCCC1=O` (some centres not stated), the “Max fall in blood pressure” value was -16% with Rattus norvegicus [4] and -20% in the assay with Rattus norvegicus [5]. In the case of `CC1(C)Oc2ccc(C#N)cc2C(O)[C@H]1NC(=O)NC1CCCCC1` (some centres not stated), the “Max fall in blood pressure” value in the assay with Rattus norvegicus [5] was -14%. Take `CC1(C)Oc2ccc(C#N)cc2C(O)[C@H]1NC(=O)c1ccccn1` (some centres not stated): the “Max fall in blood pressure” value was -18% in the assay on Rattus norvegicus [6] and -15% in the assay on Rattus norvegicus [5]. On to `COC1c2cc(C#N)ccc2OC(C)(C)[C@@H]1NC(=O)OC(C)(C)C` (some centres not stated), for which, in the assay with Rattus norvegicus [5], the “Max fall in blood pressure” value is recorded as -39%. As for `CC(C)NC(=O)N[C@@H]1C(O)c2cc(C#N)ccc2OC1(C)C` (some centres not stated), the “Max fall in blood pressure” value is on record as -22% in the assay on Rattus norvegicus [2] and -26% in the assay with Rattus norvegicus [6]. On to `CC1(C)Oc2ccc(C#N)cc2C(O)[C@H]1NC(=O)C1CCCCC1` (some centres not stated), for which the “Max fall in blood pressure” value is reported as -11% with Rattus norvegicus [6] and -9% in the assay with Rattus norvegicus [5].

As to `CCNC(=O)N[C@@H]1C(O)c2cc(C#N)ccc2OC1(C)C` (some centres not stated), the figures for the “Max fall in blood pressure” value in the assay on Rattus norvegicus [6] and in the assay on Rattus norvegicus [5] were -13% and -18%, respectively. For `CNC(=O)N[C@@H]1C(O)c2cc(C#N)ccc2OC1(C)C` (some centres not stated), the “Max fall in blood pressure” value with Rattus norvegicus [4] is -24%; in the assay with Rattus norvegicus [5], -8%. For `CN(C)C(=O)N[C@@H]1C(O)c2cc(C#N)ccc2OC1(C)C` (some centres not stated), in the assay with Rattus norvegicus [5], the “Max fall in blood pressure” value is given as -27%. For the compound `CC(C)(C)CC(=O)N[C@@H]1C(O)c2cc(C#N)ccc2OC1(C)C` (some centres not stated), the entries for the “Max fall in blood pressure” value in the assay with Rattus norvegicus [6] and in the assay on Rattus norvegicus [5] were -9% and -27%, respectively.

As for `CC1(C)Oc2ccc(C#N)cc2C(O)[C@H]1NC(=O)c1ccc(F)c(F)c1` (some centres not stated), the “Max fall in blood pressure” value with Rattus norvegicus [6] is recorded as -6%; in the assay with Rattus norvegicus [5], -37%. In the case of `CC(C)/N=C(\S)N[C@@H]1C(O)c2cc(C#N)ccc2OC1(C)C` (some centres not stated), the “Max fall in blood pressure” value in the assay on Rattus norvegicus [2] is reported as -49%. For the compound `CC(C)(C)OC(=O)N[C@@H]1C(O)c2cc(C#N)ccc2OC1(C)C` (some centres not stated), the “Max fall in blood pressure” value in the assay on Rattus norvegicus [7] is given as -14%; in the assay on Rattus norvegicus [8], -49%; with Rattus norvegicus [9] it was -30%. Turning to `CC(C)(C)NC(=O)N[C@@H]1C(O)c2cc(C(F)(F)F)ccc2OC1(C)C` (some centres not stated), in the assay on Rattus norvegicus [6], the “Max fall in blood pressure” value was -31%. With `CC(C)(C)C(=O)N[C@@H]1C(O)c2cc(C#N)ccc2OC1(C)C` (some centres not stated), the “Max fall in blood pressure” value is listed as -30% with Rattus norvegicus [2] and -36% in the assay with Rattus norvegicus [6].

With `CCCNC(=O)N[C@@H]1C(O)c2cc(C#N)ccc2OC1(C)C` (some centres not stated), the figures for the “Max fall in blood pressure” value with Rattus norvegicus [6] and in the assay with Rattus norvegicus [5] were -10% and -32%, respectively. Regarding `CC1(C)Oc2ccc(C#N)cc2C(O)[C@H]1NC(=O)c1ccc(F)cc1` (some centres not stated), the “Max fall in blood pressure” value in the assay on Rattus norvegicus [6] is reported as -22%; in the assay on Rattus norvegicus [5] it was -42%.

For the compound `CC(C)(C)OC(=O)N[C@@H]1Cc2cc(C#N)ccc2OC1(C)C`, the “Max fall in blood pressure” value was -30% in the assay on Rattus norvegicus [4] and -26% with Rattus norvegicus [5]. As for `CC1(C)Oc2ccc(C#N)cc2C(O)[C@H]1NC(=O)c1ccccc1` (some centres not stated), the “Max fall in blood pressure” value in the assay with Rattus norvegicus [5] is -20%. `CC(C)(C)OC(=O)N[C@@H]1C(N)c2cc(C#N)ccc2OC1(C)C` (some centres not stated): the “Max fall in blood pressure” value with Rattus norvegicus [4] was -25%. Take `CC(C)(C)NC(=O)N[C@@H]1Cc2cc(C#N)ccc2OC1(C)C`: in the assay on Rattus norvegicus [2], the “Max fall in blood pressure” value is given as -27%. For the compound `CC(C)C(=O)N[C@@H]1C(O)c2cc(C#N)ccc2OC1(C)C` (some centres not stated), the entries for the “Max fall in blood pressure” value in the assay on Rattus norvegicus [1] and in the assay with Rattus norvegicus [2] were -22% and -39%, respectively.

In the case of `CC(=O)N[C@@H]1C(O)c2cc(C#N)ccc2OC1(C)C` (some centres not stated), the “Max fall in blood pressure” value in the assay on Rattus norvegicus [4] was -32%; in the assay with Rattus norvegicus [5], -14%. For the compound `CC(C)(C)NC(=O)N[C@@H]1C(O)c2cc(Cl)ccc2OC1(C)C` (some centres not stated), the figures for the “Max fall in blood pressure” value in the assay with Rattus norvegicus [2] and in the assay with Rattus norvegicus [5] were -16% and -34%, respectively. `CC1(C)Oc2ccc(C#N)cc2C(N2CCCC2=O)C1O` (configuration not stated) [CROMAKALIM]: the “Max fall in blood pressure” value in the assay on Rattus norvegicus [1] is on record as -13%; in the assay with Rattus norvegicus [2] it was -39%; in the assay with Rattus norvegicus [6] it was -47%.

The values are drawn from ChEMBL document CHEMBL1126327, “Synthesis and antihypertensive activity of 3-[(substituted-carbonyl)amino]-2H-1-benzopyrans” (1992).
